High-throughput results as filed in PubChem BioAssay.
JMJD2C inh = inhibitors of GASC-1 histone demethylase, primary screen, biochemical, fluorescence, DELFIA europium | Lysine-specific demethylase 4C (Homo sapiens), Q9H3R0 | GST-JMJD2C(1-420) H3K9me3 demethylation | inhibition, % at 2.35 µM | actives 0.069% (n = 330,000) | AID 2099, 2009;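 active means more than half of a compound's replicate wells show inhibition beyond 50%, single wells judged on their own value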;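 further: signal counts dimethyl H3K9 product captured on neutravidin plate; 0% = median of DMSO wells and 100% = 0.3 times that DMSO median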
A3G deaminase = APOBEC3G DNA deaminase inhibitors, primary screen, biochemical, fluorescence, single-stranded DNA substrate, uHTS; recombinant A3G, ssDNA deamination FAM/TAMRA fluorescence; inhibition, % at 20 µM; actives 0.28% (n = 330,000); AID 493012, 2011;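 active means inhibition of at least 40% at 20 µM, with no more than 30% in the related APOBEC3A deaminase screen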;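 further: plate controls were DMSO wells with A3G for no effect and wells lacking A3G enzyme for full effect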
Target sequence (Q9HC16 whole entry, looked up): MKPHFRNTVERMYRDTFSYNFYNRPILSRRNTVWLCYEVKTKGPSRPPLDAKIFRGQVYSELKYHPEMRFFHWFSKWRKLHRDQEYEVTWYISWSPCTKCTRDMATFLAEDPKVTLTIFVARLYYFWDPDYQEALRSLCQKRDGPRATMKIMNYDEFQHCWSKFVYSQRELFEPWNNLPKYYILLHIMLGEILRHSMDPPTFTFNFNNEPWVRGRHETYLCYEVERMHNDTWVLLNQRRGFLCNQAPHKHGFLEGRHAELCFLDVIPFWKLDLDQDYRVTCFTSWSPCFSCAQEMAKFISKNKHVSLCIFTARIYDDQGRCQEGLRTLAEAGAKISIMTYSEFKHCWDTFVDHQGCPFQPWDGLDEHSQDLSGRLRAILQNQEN
UCH37 DUB inh = inhibitors of human UCH37 deubiquitinase, primary screen, biochemical, Ub-AMC cleavage, fluorescence; inhibition, % (concentration not given with the values); purified proteasome/UCH37; AID 588478, 2011; Ubiquitin carboxyl-terminal hydrolase isozyme L5 (Homo sapiens), Q9Y5K5; actives 0.33% (n = 330,000);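 active means mean inhibition over replicate wells above about 20%, limit read from the data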;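 further: 0% = compound-free wells with enzyme and 100% = wells lacking proteasome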
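Assay system: Proteasome-bound UCH37. Buffer or medium: pH 7.4 Tris-HCl (50 mM) with ovalbumin, ATP-MgCl2, DTT. Incubation: 30 min preincubation with enzyme, 25 min cleavage at room temperature. Measured by: fluorescence, ex 355 nm, em 460 nm. Read-out basis: percent inhibition. Control set: wells without proteasome as full block, compound-free enzyme plus substrate as uninhibited.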
A3A deaminase = APOBEC3A ssDNA deaminase inhibitors, primary screen, selectivity assay for APOBEC3G inhibitor project, biochemical, FAM/TAMRA oligo cleavage fluorescence | DNA dC->dU-editing enzyme APOBEC-3A (Homo sapiens), P31941 | recombinant A3A, FAM/TAMRA ssDNA deamination fluorescence | inhibition, % at 20 µM | actives 0.41% (n = 330,000) | AID 493011, 2011;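 active means at least 40% inhibition at 20 µM here, with at most 30% in a related deaminase screen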;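 further: plate controls were A3A with DMSO for no effect and wells lacking A3A enzyme for full effect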
Target sequence (P31941 whole entry, looked up): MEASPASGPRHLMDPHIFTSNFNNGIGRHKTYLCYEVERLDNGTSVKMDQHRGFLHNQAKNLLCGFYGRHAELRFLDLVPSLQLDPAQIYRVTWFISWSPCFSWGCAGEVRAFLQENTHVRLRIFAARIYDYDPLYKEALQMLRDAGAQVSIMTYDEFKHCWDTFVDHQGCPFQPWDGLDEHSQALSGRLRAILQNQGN
APOBEC3G confirm = APOBEC3G deaminase inhibitor retest, confirmation, biochemical, fluorescence, single-stranded DNA substrate, single concentration | inhibition, % at 20 µM | recombinant A3G ssDNA deaminase, UDG/FAM-TAMRA fluorescence | actives 72% (n = 890) | shares compounds with A3G deaminase;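 active means inhibition reaching a set limit in any replicate at 20 µM, the limit being 80% of the first screen's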
UDG ctr A3G = E. coli UDG inhibitors, confirmation, counter-screen for APOBEC3G inhibitor project, biochemical, single concentration, fluorescence, FAM/TAMRA oligo | shares compounds with A3G deaminase | UDG counterscreen | inhibition, % at 20 µM | 710 tested, under 10 active;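 active means compounds giving 40% or more inhibition at 20 µM in any one of the three replicates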;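 further: plate controls were DMSO wells with UDG and oligo for no effect and DMSO wells lacking both for full effect; inhibitors lower the FAM signal released by uracil excision and alkaline cleavage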
Numbers without * were called inactive. Only some compounds are listed: those with a hit (about 0.97% of all), similar ones and a draw of the others.

Cc1sc(NC(=O)c2ccccc2)c(C(=O)c2ccccc2)c1C was read as JMJD2C inh 11, A3G deaminase 50*, UCH37 DUB inh 4, A3A deaminase 2, APOBEC3G confirm 37* and UDG ctr A3G -3.
`COc1ccc2c3c(cccc13)N(C)N=C2C` gave JMJD2C inh -1, A3G deaminase 45*, UCH37 DUB inh -13, A3A deaminase 26 and APOBEC3G confirm 40*.
Screening CCN(CC)CCNC(=O)CCCCn1c(=S)[nH]c2c([nH]c3ccc(OC)cc32)c1=O returned JMJD2C inh 3, A3G deaminase 69*, UCH37 DUB inh -35, A3A deaminase -3, APOBEC3G confirm 84* and UDG ctr A3G 8.
`C=CCn1c(-c2cc(OC)cc(OC)c2)n[nH]c1=S` gave JMJD2C inh 4, A3G deaminase 43*, UCH37 DUB inh 3, A3A deaminase -3, APOBEC3G confirm 82* and UDG ctr A3G -2.
For COc1ccc(CCCC(=O)NN=Cc2cccs2)cc1 the results were UCH37 DUB inh 8.
`COc1cc(/C=C(\C#N)C(=O)NCc2ccccc2)ccc1OCc1ccc(C(=O)O)cc1` gave JMJD2C inh 57, A3G deaminase 0, UCH37 DUB inh 4 and A3A deaminase -2.
For Cc1cc(-c2n[nH]c(=S)n2/N=C/c2cccc([N+](=O)[O-])c2)n[nH]1 the results were JMJD2C inh 1, A3G deaminase 65*, A3A deaminase -2, APOBEC3G confirm 73* and UDG ctr A3G -2.
`CCN1CCN(c2nc(C)nc3c2sc(=S)n3C)CC1` gave A3G deaminase 46*, A3A deaminase 4 and APOBEC3G confirm 45*.
For COCCNC(=S)NN=C(C)c1ccc(OC)cc1 the results were UCH37 DUB inh 5.
Screening COc1ccc(C(C)=NNc2nccnc2Cl)cc1 returned UCH37 DUB inh 4.
For S=c1[nH]nc(-c2ccccc2)n1C1C=CCCC1 (stereo not given) the results were JMJD2C inh 18, A3G deaminase 42*, UCH37 DUB inh 1, A3A deaminase -1, APOBEC3G confirm 79* and UDG ctr A3G -2.
Screening C=C(C)C(=O)Nc1cccc(C2=NOC3(C2)C[C@@H](C(N)=O)N(C(=O)C(=C)C)C3)c1 (stereo not given in full) returned JMJD2C inh 9, A3G deaminase 88*, UCH37 DUB inh 1, A3A deaminase 13, APOBEC3G confirm 92* and UDG ctr A3G 2.
Screening CCn1ncc(C=NNC(=O)c2csc3ccccc23)c1C returned UCH37 DUB inh 2.
`CC(C)c1ccc(C=NNC(=O)c2ccc(Cn3cccn3)o2)cc1` gave UCH37 DUB inh 6.
Screening Cc1ccc(S(=O)(=O)N2CCN(CC(=O)NN=C/C(Cl)=C/c3ccccc3)CC2)cc1 returned UCH37 DUB inh 3.
Screening COc1ccc(C2C(C(C)=O)=C(C)N=c3sc(=Cc4ccc5c(c4)OCO5)c(=O)n32)c(OC)c1 (stereo not given) returned UCH37 DUB inh 7.
`CC(=O)NCCn1c(SCC(=O)NC2CCCCC2)nc2ccccc2c1=O` gave JMJD2C inh -2, A3G deaminase -9, UCH37 DUB inh 0 and A3A deaminase 0.
CCC(=O)N1CCN(c2ccnc3cc(Cl)ccc23)CC1 was read as JMJD2C inh 0, A3G deaminase 2, UCH37 DUB inh 7 and A3A deaminase 3.
For O=C(COc1ccccc1)NN=Cc1cc2c(cc1[N+](=O)[O-])OCO2 the results were UCH37 DUB inh 3.
Screening CCOC(=O)N1CCc2c(sc(N)c2C#N)C1 returned JMJD2C inh 13, A3G deaminase 49*, UCH37 DUB inh 3, A3A deaminase 0 and APOBEC3G confirm 36*.
CS(=O)(=O)c1ccc(N)c(SSc2cc(S(C)(=O)=O)ccc2N)c1 was read as JMJD2C inh 0, A3G deaminase 87*, UCH37 DUB inh 4, A3A deaminase 4 and APOBEC3G confirm 95*.
For Cn1c(-c2csc(-c3ccccc3)n2)n[nH]c1=S the results were JMJD2C inh 3, A3G deaminase 45*, UCH37 DUB inh 0, A3A deaminase 0, APOBEC3G confirm 64* and UDG ctr A3G -4.
COc1cc(-c2nc(=S)[nH][nH]2)cc(OC)c1OC was read as JMJD2C inh 0, A3G deaminase 62*, UCH37 DUB inh -1, A3A deaminase -5, APOBEC3G confirm 94* and UDG ctr A3G -1.
Screening O=c1c2ccccc2sn1-c1ccc(F)cc1 returned JMJD2C inh 1, A3G deaminase 86*, UCH37 DUB inh 2, A3A deaminase 1, APOBEC3G confirm 80* and UDG ctr A3G -2.
`COc1ccc(-c2nc(=S)[nH][nH]2)cc1` gave JMJD2C inh -1, A3G deaminase 62*, UCH37 DUB inh 2, A3A deaminase -3, APOBEC3G confirm 95* and UDG ctr A3G -4.
Screening COc1cc(N2C(=O)C=CC2=O)c(OC)cc1Cl returned JMJD2C inh 1, A3G deaminase 43*, UCH37 DUB inh 1, A3A deaminase -2, APOBEC3G confirm 54* and UDG ctr A3G -1.
For Cc1ccc(-n2sc3ccccc3c2=O)cc1 the results were JMJD2C inh 1, A3G deaminase 77*, UCH37 DUB inh 6, A3A deaminase 2, APOBEC3G confirm 71* and UDG ctr A3G -4.
`O=C(NN=Cc1ccc(Cl)s1)c1ccccc1[N+](=O)[O-]` gave UCH37 DUB inh 9.
For COc1ccccc1NCC(=O)NN=Cc1cccnc1 the results were UCH37 DUB inh 7.
CC(=NNC(=O)c1ccncc1)c1cccc(NC(=O)c2ccc(C(C)(C)C)cc2)c1 was read as UCH37 DUB inh 5.
